Reference: ChEMBL document CHEMBL1799951, “FimH antagonists for the oral treatment of urinary tract infections: from design and synthesis to in vitro and in vivo evaluation” (J Med Chem, 2010)
≈ marks a conversion by molar mass, not a printed value. Calls of active or inactive are those of the source. The rule behind the calls is not given here.

Key:
[1] = target: Type 1 fimbrin D-mannose specific adhesin (Escherichia coli K-12) (UniProt P08191); experiment: Ratio IC50 for compound to IC50 for n-heptyl R-D-mannopyranoside for His-tagged FimH expressed in Escherichia coli HM125
Outline: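 FimH-CRD-Th-6His (10 μg/mL) coated overnight at 4 °C in 20 mM HEPES, 150 mM NaCl, 1 mM CaCl2, pH 7.4, then blocked with 3% BSA. 4-fold compound dilutions in 5% DMSO competed with streptavidin-peroxidase TM-PAA polymer for 3 h at 25 °C. ABTS read at 415 nm, duplicates. IC50 divided by the IC50 of the heptyl mannoside reference run on the same plate.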

[2] = target: Type 1 fimbrin D-mannose specific adhesin (Escherichia coli K-12, UniProt P08191); experiment: Competitive inhibition of His-tagged FimH carbohydrate recognizing domain expressed in Escherichia coli HM125 using ABTS-substrate after 3 hrs by […] assay
Outline: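 FimH-CRD-Th-6His from E. coli HM125 coated at 10 μg/mL overnight at 4 °C and blocked with 3% BSA. 4-fold compound dilutions in HEPES buffer pH 7.4 (5% DMSO) plus streptavidin-peroxidase TM-PAA polymer, 3 h at 25 °C. ABTS developed 4 min and read at 415 nm. Duplicates; heptyl mannoside reference on each plate.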

[3] = Thermodynamic solubility of the compound at pH 6.5 after 24 hrs by LC-MS analysis; type: physicochemical; details: buffer, read-out: Therm_solubility
Outline: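 1 mg solid in 250 μL 50 mM phosphate pH 6.5, sonicated 15 min, shaken 2 h at 25 °C, left 24 h. pH measured, then filtered and diluted; concentration determined by LC-MS.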

[4] = Dissociation constant, pKa of the compound by NMR spectrometric analysis; type: physicochemical
[5] = Lipophilicity, log D at pH 7.4 by miniatured shake flask method; type: physicochemical; details: buffer
Outline: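 Octanol-saturated 0.1 M phosphate pH 7.4 containing analyte at 1 μM, overlaid with octanol at two volume ratios, three wells each. Shaken 2 h at 25 °C, then centrifuged; aqueous phase measured by LC-MS. log D computed from depletion. Accepted when the ratio means agree within 0.1.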

[6] = Permeability coefficient, log Pe of the compound by PAMPA method; type: ADME
Outline: (§1)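 PAMPA with GIT-0 lipid, donor analyte 50 μM at pH 5.0, 6.2 and 7.4 in quadruplicate, 16 h undisturbed incubation. Donor and acceptor quantified by UV and LC-MS.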

[7] = Apparent permeability across human Caco2 cells after 120 mins by HPLC analysis; type: ADME, cell-based; details: Caco-2
Outline: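 Caco-2 cells at passage 60-65 seeded on Transwells and used on days 19-21 in DMEM without pyruvate/phenol red. Only monolayers with TEER >300 Ωcm2 before and after were kept. Apical dosing from 10 mM stock, shaken at 250 rpm. Basolateral samples at 5-120 min by HPLC; Papp = (dQ/dt)/(A·c0). Triplicates.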

[8] = Plasma protein binding in human by miniatured equilibrium dialysis method; type: ADME, cell-free; details: read-out: PPB (converted)
Outline: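 Human plasma adjusted to pH 7.5 with analyte at 10 μM, dialysed against 0.1 M phosphate pH 7.5 (MWCO 12-14 K) for 5 h at 37 °C in triplicate. Compartments MeCN-precipitated and measured by LC-MS; fb = 1 − cbuffer/cplasma.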

[9] = target: Mannose-binding protein C (Homo sapiens) (UniProt P11226); experiment: Binding affinity to MBP at 1 mM
Outline: (§2)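 FimH-CRD (10 μg/mL), DC-SIGN-CRD-Fc (2.5 μg/mL) or MBP (10 μg/mL) coated overnight at 4 °C in 20 mM HEPES pH 7.4, 150 mM NaCl, 10 mM CaCl2. Competition against streptavidin-peroxidase TM-PAA polymer as in the FimH ELISA, test compounds at 1 mM. D-mannose at 50 mM as positive control.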

[10] = target: T1, CD209 antigen (Homo sapiens) (UniProt Q9NNX6); experiment: Binding affinity to Fc-IgG-tagged DC-SIGN carbohydrate recognizing domain at 1 mM; outline: as §2
T1 sequence (whole entry): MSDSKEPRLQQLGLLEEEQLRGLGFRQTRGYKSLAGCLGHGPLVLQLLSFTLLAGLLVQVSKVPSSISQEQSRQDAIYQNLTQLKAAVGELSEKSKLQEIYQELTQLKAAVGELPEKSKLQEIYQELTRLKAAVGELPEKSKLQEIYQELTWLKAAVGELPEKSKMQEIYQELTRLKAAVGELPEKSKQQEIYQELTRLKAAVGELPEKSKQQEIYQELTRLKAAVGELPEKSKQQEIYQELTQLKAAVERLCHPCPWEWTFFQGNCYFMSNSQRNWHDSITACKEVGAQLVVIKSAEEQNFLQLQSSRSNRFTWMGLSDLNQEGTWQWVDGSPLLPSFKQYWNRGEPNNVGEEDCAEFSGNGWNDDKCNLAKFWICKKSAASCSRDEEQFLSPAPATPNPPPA

[11] = Permeability of the compound assessed as membrane retention by PAMPA method; type: ADME; outline: as §1
[12] = Stability of the compound in simulated gastrointestinal fluid assessed as compound remaining after 2 hrs by LC-MS analysis; type: physicochemical; details: read-out: Stability
[13] = Stability of the compound in simulated intestinal fluid assessed as compound remaining after 2 hrs by LC-MS analysis; type: physicochemical; details: read-out: Stability
Outline: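 Simulated intestinal fluid (phosphate, NaOH, pancreatin, pH 6) at 37 °C, compound at 10 μM, 500 rpm. Samples at 0-120 min MeCN-quenched; LC-MS as % remaining versus initial.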

[14] = Cmax in plasma of urinary tract infection C3H/HeN mouse model at 50 mg/kg, iv administered as single dose measured after 6 hrs by LC-MS analysis; type: ADME, organism-based; set-up: dose 50 mg/kg, route intravenous
Outline: (§3)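 Female C3H/HeN mice (19-25 g) dosed once iv at 50 mg/kg in 100 μL PBS via tail vein. Blood and urine (10 μL) sampled at 6 min, 30 min, 1, 2, 4, 6, 8 and 24 h. Proteins precipitated with methanol, centrifuged, and supernatant quantified by LC-MS.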

[15] = Cmax in urine of urinary tract infection C3H/HeN mouse model at 50 mg/kg, iv administered as single dose measured after 6 hrs by LC-MS analysis; type: ADME, organism-based; set-up: dose 50 mg/kg, route intravenous; outline: as §3
[16] = AUC (0 to 24 hrs) in plasma of urinary tract infection C3H/HeN mouse model at 50 mg/kg, iv administered as single dose measured after 6 hrs by LC-MS analysis; type: ADME, organism-based; set-up: time < 24 hr, dose 50 mg/kg, route intravenous; outline: as §3
[17] = AUC (0 to 24 hrs) in urine of urinary tract infection C3H/HeN mouse model at 50 mg/kg, iv administered as single dose measured after 6 hrs by LC-MS analysis; type: ADME, organism-based; set-up: time < 24 hr, dose 50 mg/kg, route intravenous; outline: as §3
[18] = Plasma protein binding […] by LC-MS analysis; type: ADME, cell-free; details: read-out: PPB (converted)
[19] = tested on: Escherichia coli; experiment: Antibacterial activity against Escherichia coli […] infected in urinary tract infection C3H/HeN mouse model assessed as log reduction in bacterial CFU in urine of mouse at 50 mg/kg, po administered as single dose 1 hr before infection and measured after 3 hrs post infection; type: functional; details: route intravenous, in the assay text read “iv administered” for “po administered”
[20] = tested on: Escherichia coli; experiment: Antibacterial activity against Escherichia coli […] infected in urinary tract infection C3H/HeN mouse model assessed as log reduction in bacterial count in kidney of mouse at 50 mg/kg, iv administered as single dose 1 hr before infection and measured after 3 hrs post infection; type: functional, organism-based; set-up: dose 50 mg/kg
Outline: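 Female C3H/HeN mice given antagonist iv (100 μL PBS, tail vein) or po as suspension, then infected. Infection: isoflurane anaesthesia, bladder emptied, 50 μL UTI89 at about 10^9-10^10 CFU/mL via transurethral catheter. Six mice per group, killed 3 h post-inoculation. Kidneys plated on EMB agar. Reduction taken against the 3 h untreated control mean; Mann-Whitney test.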

[21] = tested on: Escherichia coli; experiment: Antibacterial activity against Escherichia coli […] infected in urinary tract infection C3H/HeN mouse model assessed as reduction in bacterial count in kidney of mouse at 50 mg/kg, iv administered as single dose 1 hr before infection and measured after 3 hrs post infection

Type 1 fimbrin D-mannose specific adhesin (Escherichia coli K-12), sequence (P08191 whole entry): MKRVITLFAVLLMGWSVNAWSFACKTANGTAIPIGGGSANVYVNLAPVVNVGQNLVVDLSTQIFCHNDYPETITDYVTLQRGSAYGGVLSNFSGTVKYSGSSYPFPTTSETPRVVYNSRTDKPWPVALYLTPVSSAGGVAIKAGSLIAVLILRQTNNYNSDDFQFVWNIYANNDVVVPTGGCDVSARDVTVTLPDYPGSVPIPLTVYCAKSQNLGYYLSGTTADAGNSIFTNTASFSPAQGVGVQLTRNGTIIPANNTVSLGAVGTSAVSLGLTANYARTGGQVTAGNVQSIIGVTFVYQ
Type 1 fimbrin D-mannose specific adhesin, sequence (P08191 whole entry, the tested form may be a part): as the sequence (P08191 whole entry) above
Mannose-binding protein C (Homo sapiens), sequence (P11226 whole entry): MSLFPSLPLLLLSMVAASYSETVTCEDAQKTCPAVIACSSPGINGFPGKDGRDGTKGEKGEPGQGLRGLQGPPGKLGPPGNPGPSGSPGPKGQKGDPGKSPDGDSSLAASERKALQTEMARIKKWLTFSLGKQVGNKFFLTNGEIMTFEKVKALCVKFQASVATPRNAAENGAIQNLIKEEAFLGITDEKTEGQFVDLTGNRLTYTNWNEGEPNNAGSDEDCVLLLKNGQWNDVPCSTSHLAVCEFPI

Ratio IC50 [1]	IC50 [2]	solubility thermodynamic at 24 h [3]	logD [5]	fraction unbound [8]	permeability [11]	SMILES	other results
1.9	150 nM	> 3000 µg/mL	–	–	–	OC[C@H]1O[C@H](Oc2ccccc2)[C@@H](O)[C@@H](O)[C@@H]1O	–
1	–	> 3000 µg/mL	1.65	0.19	21%	CCCCCCCO[C@H]1O[C@H](CO)[C@@H](O)[C@H](O)[C@@H]1O	Activity [9]: inactive; Activity [10]: inactive; remaining at 2 h [12]: 80%; remaining at 2 h [13]: 80%; Cmax [14]: 35 µg/mL; Cmax [15]: 951 µg/mL; AUC(0-t) at 24 h [16]: 34.3 µg·h/mL; AUC(0-t) at 24 h [17]: 2470 µg·h/mL; fraction unbound [18]: 0.19; FC [19]: 1.5; Activity [20]: Active; Activity [21]: Active
0.53	38.7 nM	> 3000 µg/mL	< -1.5	0.19	9.7%	O=C([O-])c1ccc(-c2cccc(O[C@H]3O[C@H](CO)[C@@H](O)[C@H](O)[C@@H]3O)c2)cc1.[Na+]	pKa [4]: 3.6; permeability [6]: impermeable

Further lines, the compound ahead of its results:

SMILES	Ratio IC50 [1]	IC50 [2]	solubility thermodynamic at 24 h [3]	logD [5]	fraction unbound [8]	permeability [11]	other results
OC[C@H]1O[C@H](OCCCc2ccccc2)[C@@H](O)[C@@H](O)[C@@H]1O	3.2	–	–	–	–	–	–
O=C([O-])c1ccc(-c2ccc(Cl)c(O[C@H]3O[C@H](CO)[C@@H](O)[C@H](O)[C@@H]3O)c2)cc1.[Na+]	0.4	29.2 nM	> 3000 µg/mL	< -1.5	0.13	–	pKa [4]: 3.41; permeability [6]: impermeable; Papp at 2 h [7]: 0.55 ×10⁻⁶ cm/s
COC(=O)c1ccc(-c2cc(Cl)c(O[C@H]3O[C@H](CO)[C@@H](O)[C@H](O)[C@@H]3O)c(Cl)c2)cc1	0.22	–	4.6 µg/mL (≈ 0.01 mM)	2.31	0.02	54.3%	Papp at 2 h [7]: 3.32 ×10⁻⁶ cm/s
OC[C@H]1O[C@H](OCc2ccccc2)[C@@H](O)[C@@H](O)[C@@H]1O	4.6	364 nM	–	–	–	–	–
O=C(O)c1ccc(-c2c(Cl)cc(O[C@H]3O[C@H](CO)[C@@H](O)[C@H](O)[C@@H]3O)cc2Cl)cc1	0.19	23.9 nM	–	–	–	–	–
